Source: ChEMBL document CHEMBL3102712, “Targeting the Warburg Effect in cancer; relationships for 2-arylpyridazinones as inhibitors of the key glycolytic enzyme 6-phosphofructo-2-kinase/2,6-bisphosphatase 3 (PFKFB3)” (Bioorg Med Chem, 2014)
Active and inactive are the calls of the source. The calls are words filed in the database; no cut-off is given here.

Tests used:
[1] = target: T1, 6-phosphofructo-2-kinase/fructose-2,6-bisphosphatase 3 (Homo sapiens, UniProt Q16875); assay: Inhibition of human recombinant GST-tagged PFKFB3 expressed in Escherichia coli BL21(DE3) using fructose 6-phosphate as substrate preincubated for 30 mins before substrate addition measured after 60 mins by kinase-glo assay
T1 sequence (Q16875 whole entry): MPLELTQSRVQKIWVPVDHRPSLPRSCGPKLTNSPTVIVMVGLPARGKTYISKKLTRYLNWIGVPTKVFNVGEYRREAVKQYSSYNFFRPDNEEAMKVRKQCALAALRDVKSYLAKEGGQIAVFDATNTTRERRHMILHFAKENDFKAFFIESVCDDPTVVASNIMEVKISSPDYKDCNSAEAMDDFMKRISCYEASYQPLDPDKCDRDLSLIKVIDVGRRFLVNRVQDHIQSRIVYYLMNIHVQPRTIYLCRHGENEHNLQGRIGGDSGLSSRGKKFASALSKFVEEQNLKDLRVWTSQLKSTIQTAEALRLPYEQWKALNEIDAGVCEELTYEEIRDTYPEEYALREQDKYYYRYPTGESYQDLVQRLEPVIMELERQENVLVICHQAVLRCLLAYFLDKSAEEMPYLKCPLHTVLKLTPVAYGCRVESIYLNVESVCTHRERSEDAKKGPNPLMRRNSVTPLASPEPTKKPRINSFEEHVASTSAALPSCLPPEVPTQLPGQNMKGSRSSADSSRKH
Outline: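 GST-tagged human PFKFB3 was purified on glutathione sepharose. The compound was preincubated with enzyme for 30 min at 30 °C in 40 mM Tris pH 7.5, 20 mM MgCl2, 0.1 mg/mL BSA. ATP and F6P were then added in buffer containing 25 µM ATP and 1.25 mM F6P, for 60 min at 30 °C. Remaining ATP was read by Kinase-Glo luminescence. IC50 came from nonlinear regression, mean ± SD of ≥3 independent experiments.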

[2] = target: T1, 6-phosphofructo-2-kinase/fructose-2,6-bisphosphatase 3; assay: Inhibition of PFKFB3-mediated glycolysis in human MDA-MB-231 cells assessed as extracellular acidification rate at 10 uM after 60 mins; type: cell-based
Outline: (§1)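 MDA-MB-231 cells were seeded at 15,000/well for 24 h, then switched to assay medium in an XF24 analyzer. After 2 baseline readings, compound (10 µM) was injected and ECAR tracked for 2 h. 2-Deoxyglucose (100 mM) was then injected as positive control and ECAR followed 32 min more. ECAR was expressed as % of baseline, with protein measured by BCA after RIPA lysis; n = 3.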

[3] = target: T1, 6-phosphofructo-2-kinase/fructose-2,6-bisphosphatase 3; assay: Inhibition of PFKFB3-mediated glycolysis in human MDA-MB-231 cells assessed as extracellular acidification rate at 10 uM after 2 hrs; type: cell-based; outline: as §1
[4] = target: T1, 6-phosphofructo-2-kinase/fructose-2,6-bisphosphatase 3; assay: Inhibition of PFKFB3 (unknown origin)
[5] = target: T1, 6-phosphofructo-2-kinase/fructose-2,6-bisphosphatase 3; assay: Inhibition of PFKFB3 in human HeLa cells assessed as reduction of fructose 2,6-bisphosphate level at IC50 after 8 hrs; type: cell-based
[6] = target: T1, 6-phosphofructo-2-kinase/fructose-2,6-bisphosphatase 3; assay: Inhibition of PFKFB3 in human HeLa cells assessed as reduction of lactate secretion at IC50 after 8 hrs; type: cell-based
[7] = Solubility of the compound; type: physicochemical
[8] = target: T1, 6-phosphofructo-2-kinase/fructose-2,6-bisphosphatase 3; details: 250 uM

`O=c1c(Br)c(N2CCOCC2)cnn1-c1ccccc1` showed an IC50 [1] greater than 1000 µM.

With `CC(=O)c1nnn(-c2cnn(-c3ccc(OC(F)(F)F)cc3)c(=O)c2Br)c1C` the inhibition [2] was 30% and the IC50 [1] was 9.1 µM.

`CC(=O)c1nnn(-c2cnn(Cc3ccc(I)cc3)c(=O)c2Br)c1C` gave an IC50 [1] of 8.7 µM.

Work on `N#Cc1cccc2c1CCN(c1cnn(-c3ccccc3)c(=O)c1Br)C2` yielded an IC50 [1] greater than 500 µM.

For `O=C(/C=C/c1cccnc1)c1ccncc1`, the inhibition [3] was “inactive” and the IC50 [4] was 25 µM.

With `O=C(O)c1ccc(NS(=O)(=O)c2cccc3ccccc23)cc1O` the IC50 [1] was 27 µM and the IC50 [4] was 27 µM.

`CC(=O)c1nnn(-c2cnn(-c3ccc(Cl)cc3)c(=O)c2Br)c1C` gave an inhibition [2] of 30% and an IC50 [1] of 7 µM.

With `CC(=O)c1nnn(-c2cnn(-c3ccccc3)c(=O)c2C(C)C)c1C` the IC50 [1] was greater than 500 µM.

In the case of `CC(=O)c1nnn(-c2cnn(CCc3ccccc3)c(=O)c2Br)c1C`, the IC50 [1] is reported as 2.6 µM.

For `CC(=O)c1nnn(-c2cnn(Cc3ccccc3)c(=O)c2)c1C`, the IC50 [1] was greater than 10000 µM.

For `O=c1c(Br)c(NCC2CCCO2)cnn1-c1ccccc1` (stereo unspecified), the IC50 [1] was greater than 1000 µM.

For `O=c1c(-c2ccc(O)cc2)coc2c(O)c(O)ccc12`, the inhibition [5] was 40% and the inhibition [6] was greater than 30%.

For `CC(=O)c1nnn(-c2cnn(-c3ccccc3)c(=O)c2I)c1C`, the IC50 [1] was 13 µM.

`CC(=O)c1nnn(-c2cnn(Cc3ccccc3)c(=O)c2Br)c1C` showed an IC50 [1] of 3.4 µM.

With `CCOC(=O)c1cn(-c2cnn(-c3ccccc3)c(=O)c2N2CC3(COC3)C2)nn1` the IC50 [1] was 55 µM.

`CCOc1c(-n2nnc(C(C)=O)c2C)cnn(-c2ccccc2)c1=O` gave an IC50 [1] greater than 1000 µM.

`NC(=O)CNc1cnn(-c2ccccc2)c(=O)c1Br` gave an IC50 [1] greater than 1000 µM.

With `CC(=O)c1nnn(-c2cnn(-c3ccccc3)c(=O)c2Cl)c1C` the IC50 [1] was 26 µM.

For `CC(=O)c1nnn(-c2cnn(CCCc3ccccc3)c(=O)c2Br)c1C`, the inhibition [2] was 30% and the IC50 [1] was 11 µM.

In the case of `CC(=O)c1nnn(-c2cnn(-c3ccccc3)c(=O)c2Br)c1C`, the inhibition [3] is reported as “inactive” and the IC50 [1] is reported as 7.4 µM.

Molecule `CC(=O)c1nnn(-c2cnn(-c3ccc(C#N)cc3)c(=O)c2Br)c1C` has an IC50 [1] of 8.4 µM.

Molecule `CC(=O)c1nnn(-c2cnn(-c3cncnc3)c(=O)c2Br)c1C` has an inhibition [2] of 30% and an IC50 [1] of 9.6 µM.

In the case of `O=C(c1ccncc1)c1cc2c(ccc3ccccc32)[nH]1`, the solubility [7] is reported as “Insoluble” and the IC50 [4] is reported as greater than 1000 µM.

In the case of `O=C(/C=C/c1ccc2ccccc2n1)c1ccncc1`, the IC50 [1] is reported as greater than 1000 µM and the inhibition [8] is reported as 26%.

Molecule `CC(=O)c1nnn(-c2cnn(Cc3ccc(NCCN(C)C)cc3)c(=O)c2Br)c1C` has an IC50 [1] greater than 500 µM.

Work on `O=c1c(Br)c(N2CC3(COC3)C2)cnn1-c1ccccc1` yielded an IC50 [1] greater than 1000 µM.
